Assay results as given in ChEMBL document CHEMBL4414574, “Structure-Based Discovery and Development of a Series of Potent and Selective Bromodomain and Extra-Terminal Protein Inhibitors” (J Med Chem, 2019).
Calls of active or inactive are those of the source. The rule behind the calls is not given here.

How the values were obtained:
[1] = Half life in human liver microsomes at 1 uM preincubated for 5 mins followed by NADPH addition and measured after 5 to 30 mins by LC/MS/MS analysis; format: ADME, Microsome
[2] = Half life in mouse liver microsomes at 1 uM preincubated for 5 mins followed by NADPH addition and measured after 5 to 30 mins by LC/MS/MS analysis; format: ADME, Microsome; settings: mouse liver microsomes
[3] = Tmax in ICR mouse at 10 mg/kg, po administered via gavage measured after 0.25 to 24 hrs by UPLC/MS analysis; format: ADME, organism-based; settings: in vivo
In short: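 Male ICR mice dosed orally (3, 10 or 100 mg/kg, per line) in 1% DMSO/0.5% HPMC vehicle; plasma drug levels measured.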

[4] = Intrinsic clearance in human liver microsomes at 1 uM preincubated for 5 mins followed by NADPH addition and measured after 5 to 30 mins by LC/MS/MS analysis; format: ADME, Microsome; settings: read-out: CLH
In short: (§1)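 Liver microsomes (0.5 mg/mL) preincubated 5 min at 37 °C with 1 μM compound in 0.1 M phosphate buffer pH 7.4 containing 1 mM EDTA and 5 mM MgCl2; started with 1 mM NADPH; sampled at 0, 5, 10 and 30 min; quenched with cold acetonitrile; parent remaining quantified by LC/MS/MS.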

[5] = target: Cytochrome P450 2D6 (Homo sapiens, UniProt P10635); test: Time-dependent inhibition of CYP2D6 in human liver microsomes at 10 uM using dextromethorphan as substrate preincubated up to 30 mins followed by NADPH generating system addition and measured after 10 mins; format: ADME
Chain of Cytochrome P450 2D6 (P10635 whole entry): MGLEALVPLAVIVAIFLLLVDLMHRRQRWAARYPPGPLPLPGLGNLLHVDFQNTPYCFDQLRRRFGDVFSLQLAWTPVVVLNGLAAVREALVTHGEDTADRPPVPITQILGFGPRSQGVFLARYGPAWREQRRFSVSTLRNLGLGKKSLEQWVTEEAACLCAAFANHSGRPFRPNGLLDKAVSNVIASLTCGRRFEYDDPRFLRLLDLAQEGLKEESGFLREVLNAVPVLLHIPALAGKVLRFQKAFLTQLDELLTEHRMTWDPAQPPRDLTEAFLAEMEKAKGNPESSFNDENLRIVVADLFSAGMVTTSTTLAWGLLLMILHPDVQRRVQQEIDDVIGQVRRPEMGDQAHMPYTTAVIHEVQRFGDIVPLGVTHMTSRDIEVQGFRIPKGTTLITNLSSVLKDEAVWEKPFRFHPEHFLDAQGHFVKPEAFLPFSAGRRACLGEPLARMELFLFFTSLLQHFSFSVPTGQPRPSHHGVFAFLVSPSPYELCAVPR
In short: (§2)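 Human liver microsomes 0.2 mg/mL, 100 mM phosphate pH 7.4, 10 μM test compound, preincubated 0, 5, 10 and 30 min at 37 °C; then NADPH plus probe cocktail (5 μM midazolam, 50 μM testosterone, 5 μM dextromethorphan, 10 μM diclofenac, 50 μM phenacetin, 50 μM S-(+)-mephenytoin) added; 10 min reaction; kobs in units of 10^-4/min.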

[6] = target: CYP2C19 (Homo sapiens, UniProt P33261); test: Reversible inhibition of CYP2C19 in human liver microsomes at 10 uM using mephenytoin as substrate preincubated for 5 mins followed by NADPH generating system addition and measured after 20 mins relative to control; format: ADME; settings: probe mephenytoin
Chain of CYP2C19 (P33261 whole entry): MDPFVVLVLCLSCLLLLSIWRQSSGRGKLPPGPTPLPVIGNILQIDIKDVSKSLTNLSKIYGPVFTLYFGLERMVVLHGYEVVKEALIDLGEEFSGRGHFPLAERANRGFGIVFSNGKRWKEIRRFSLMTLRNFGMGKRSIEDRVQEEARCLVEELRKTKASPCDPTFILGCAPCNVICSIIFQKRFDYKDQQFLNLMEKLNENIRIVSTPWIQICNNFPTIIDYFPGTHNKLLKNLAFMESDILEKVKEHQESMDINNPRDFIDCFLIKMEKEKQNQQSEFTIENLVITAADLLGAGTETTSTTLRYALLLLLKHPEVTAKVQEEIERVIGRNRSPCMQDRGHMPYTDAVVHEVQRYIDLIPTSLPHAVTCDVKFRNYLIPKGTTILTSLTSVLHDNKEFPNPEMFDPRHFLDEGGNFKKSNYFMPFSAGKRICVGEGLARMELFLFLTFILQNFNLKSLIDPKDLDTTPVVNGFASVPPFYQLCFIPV
In short: (§3)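 Human liver microsomes 0.2 mg/mL, 100 mM phosphate pH 7.4, 10 μM test compound, probe cocktail (10 μM midazolam, 100 μM testosterone, 10 μM dextromethorphan, 20 μM diclofenac, 100 μM phenacetin, 100 μM mephenytoin); organic solvent <1%; 5 min preincubation at 37 °C, started with NADPH-generating system, 20 min reaction; metabolite formation expressed relative to PBS control.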

[7] = target: Cytochrome P450 2C19 (Homo sapiens, UniProt P33261); test: Time-dependent inhibition of CYP2C19 in human liver microsomes at 10 uM using mephenytoin as substrate preincubated up to 30 mins followed by NADPH generating system addition and measured after 10 mins; format: ADME; in short: as §2
Chain of Cytochrome P450 2C19 (P33261 whole entry): as above

[8] = target: Cytochrome P450 3A4 (Homo sapiens, UniProt P08684); test: Time-dependent inhibition of CYP3A4 in human liver microsomes at 10 uM using midazolam or testosterone as substrate preincubated up to 30 mins followed by NADPH generating system addition and measured after 10 mins; format: ADME; in short: as §2
Chain of Cytochrome P450 3A4 (P08684 whole entry): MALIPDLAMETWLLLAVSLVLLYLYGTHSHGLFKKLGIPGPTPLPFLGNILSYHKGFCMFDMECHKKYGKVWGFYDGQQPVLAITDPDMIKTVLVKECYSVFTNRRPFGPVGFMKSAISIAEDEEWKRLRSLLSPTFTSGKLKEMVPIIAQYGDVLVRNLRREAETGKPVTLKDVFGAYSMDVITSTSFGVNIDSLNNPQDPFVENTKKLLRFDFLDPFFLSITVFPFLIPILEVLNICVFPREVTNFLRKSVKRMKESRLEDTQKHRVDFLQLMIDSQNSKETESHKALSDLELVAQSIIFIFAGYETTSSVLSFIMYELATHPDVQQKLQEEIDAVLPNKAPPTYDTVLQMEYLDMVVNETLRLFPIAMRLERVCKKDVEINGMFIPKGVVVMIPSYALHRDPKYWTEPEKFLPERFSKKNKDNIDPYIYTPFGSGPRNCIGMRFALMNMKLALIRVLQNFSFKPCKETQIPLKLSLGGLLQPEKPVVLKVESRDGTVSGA

[9] = Cmax in ICR mouse at 10 mg/kg, po administered via gavage measured after 0.25 to 24 hrs by UPLC/MS analysis; format: ADME, organism-based; set-up: dose 10 mg/kg, route oral; settings: in vivo
In short: (§4)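 Male ICR mice dosed orally in 1% DMSO/0.5% HPMC vehicle; plasma or brain drug levels used to derive Tmax, Cmax, AUC0-t, AUC0-inf and T1/2.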

[10] = AUC (0 to t) in ICR mouse at 10 mg/kg, po administered via gavage measured after 0.25 to 24 hrs by UPLC/MS analysis; format: ADME, organism-based; set-up: time 0.25-24 hr, dose 10 mg/kg, route oral; settings: in vivo
In short: (§5)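 Male ICR mice were dosed orally in 1% DMSO/0.5% HPMC vehicle. Plasma (and brain, where stated) concentrations gave Tmax, Cmax, T1/2, AUC0-t and AUC0-inf.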

[11] = AUC (0 to infinity) in ICR mouse at 10 mg/kg, po administered via gavage measured after 0.25 to 24 hrs by UPLC/MS analysis; format: ADME, organism-based; set-up: dose 10 mg/kg, route oral, time infinity; settings: in vivo; in short: as §5
[12] = target: T1, Cytochrome P450 1A2 (Homo sapiens, UniProt P05177); test: Time-dependent inhibition of CYP1A2 in human liver microsomes at 10 uM using phenacetin as substrate preincubated up to 30 mins followed by NADPH generating system addition and measured after 10 mins; format: ADME; in short: as §2
T1 sequence (P05177 whole entry): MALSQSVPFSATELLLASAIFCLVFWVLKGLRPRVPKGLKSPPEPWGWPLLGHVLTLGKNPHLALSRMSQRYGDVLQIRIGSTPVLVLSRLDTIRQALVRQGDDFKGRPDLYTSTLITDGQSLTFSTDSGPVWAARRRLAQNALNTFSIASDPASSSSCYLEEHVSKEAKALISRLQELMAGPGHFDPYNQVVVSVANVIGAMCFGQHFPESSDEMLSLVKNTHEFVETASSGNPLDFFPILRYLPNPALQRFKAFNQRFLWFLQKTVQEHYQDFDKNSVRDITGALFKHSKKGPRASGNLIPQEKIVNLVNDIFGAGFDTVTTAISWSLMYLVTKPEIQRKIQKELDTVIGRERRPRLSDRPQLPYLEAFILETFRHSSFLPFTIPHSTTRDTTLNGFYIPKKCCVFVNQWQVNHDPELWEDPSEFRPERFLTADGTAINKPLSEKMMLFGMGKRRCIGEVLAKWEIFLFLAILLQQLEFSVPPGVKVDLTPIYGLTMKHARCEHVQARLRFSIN

[13] = Intrinsic clearance in mouse liver microsomes at 1 uM preincubated for 5 mins followed by NADPH addition and measured after 5 to 30 mins by LC/MS/MS analysis; format: ADME, Microsome; settings: read-out: CLH; in short: as §1
[14] = target: CYP3A4 (Homo sapiens, UniProt P08684); test: Reversible inhibition of CYP3A4 in human liver microsomes at 10 uM using midazolam or testosterone as substrate preincubated for 5 mins followed by NADPH addition and measured after 20 mins relative to control; format: ADME; settings: probe midazolam or testosterone; in short: as §3
Chain of CYP3A4 (P08684 whole entry): as the sequence (P08684 whole entry) above

[15] = target: CYP1A2 (Homo sapiens, UniProt P05177); test: Reversible inhibition of CYP1A2 in human liver microsomes at 10 uM using phenacetin as substrate preincubated for 5 mins followed by NADPH generating system addition and measured after 20 mins relative to control; format: ADME; settings: probe phenacetin; in short: as §3
[16] = target: CYP2C9 (Homo sapiens, UniProt P11712); test: Reversible inhibition of CYP2C9 in human liver microsomes at 10 uM using diclofenac as substrate preincubated for 5 mins followed by NADPH generating system addition and measured after 20 mins relative to control; format: ADME; settings: probe diclofenac; in short: as §3
Chain of CYP2C9 (P11712 whole entry): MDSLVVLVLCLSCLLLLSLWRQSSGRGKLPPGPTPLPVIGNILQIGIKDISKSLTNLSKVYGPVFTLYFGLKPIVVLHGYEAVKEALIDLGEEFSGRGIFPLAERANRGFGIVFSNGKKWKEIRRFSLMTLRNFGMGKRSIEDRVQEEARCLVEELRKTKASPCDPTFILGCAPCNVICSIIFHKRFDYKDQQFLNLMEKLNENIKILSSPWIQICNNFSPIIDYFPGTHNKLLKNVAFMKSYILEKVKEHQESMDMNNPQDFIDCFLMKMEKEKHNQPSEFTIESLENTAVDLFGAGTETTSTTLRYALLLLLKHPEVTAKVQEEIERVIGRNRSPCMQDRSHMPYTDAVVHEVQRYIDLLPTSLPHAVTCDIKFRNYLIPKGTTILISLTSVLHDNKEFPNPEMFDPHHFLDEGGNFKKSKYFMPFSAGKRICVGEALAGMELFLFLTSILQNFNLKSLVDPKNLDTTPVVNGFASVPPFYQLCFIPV

[17] = Half life in ICR mouse at 10 mg/kg, po administered via gavage measured after 0.25 to 24 hrs by UPLC/MS analysis; format: ADME, organism-based; settings: in vivo; in short: as §4
[18] = tested on: MM1.S; test: Antiproliferative activity against human MM1S cells after 72 hrs by CCK8 or SRB assay; format: functional, cell-based
In short: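 IC50 against MM.1S cell proliferation was taken as the mean of three independent experiments, each run in triplicate, reported with SEM.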

[19] = target: Cytochrome P450 2C9 (Homo sapiens, UniProt P11712); test: Time-dependent inhibition of CYP2C9 in human liver microsomes at 10 uM using diclofenac as substrate preincubated up to 30 mins followed by NADPH generating system addition and measured after 10 mins; format: ADME; in short: as §2
Chain of Cytochrome P450 2C9 (P11712 whole entry): as above

[20] = target: T2, Bromodomain-containing protein 4 (Homo sapiens, UniProt O60885); test: Displacement of 5-FITC labelled (+)-JQ1 from His6-tagged human BRD4 bromodomain 1 expressed in Escherichia coli BL21(DE3) )-codon plus-RIL cells incubated for 4 hrs in dark condition by fluorescence anisotropy binding assay
[21] = Metabolic stability in mouse liver microsomes at 1 uM preincubated for 5 mins followed by NADPH addition and measured after 5 to 30 mins by LC/MS/MS analysis; format: ADME, Microsome; in short: as §1
[22] = target: Bromodomain-containing protein 2 (Homo sapiens) (UniProt P25440); test: Inhibition of BRD2 bromodomain 1 (unknown origin)
Chain of Bromodomain-containing protein 2 (Homo sapiens) (P25440 whole entry, looked up): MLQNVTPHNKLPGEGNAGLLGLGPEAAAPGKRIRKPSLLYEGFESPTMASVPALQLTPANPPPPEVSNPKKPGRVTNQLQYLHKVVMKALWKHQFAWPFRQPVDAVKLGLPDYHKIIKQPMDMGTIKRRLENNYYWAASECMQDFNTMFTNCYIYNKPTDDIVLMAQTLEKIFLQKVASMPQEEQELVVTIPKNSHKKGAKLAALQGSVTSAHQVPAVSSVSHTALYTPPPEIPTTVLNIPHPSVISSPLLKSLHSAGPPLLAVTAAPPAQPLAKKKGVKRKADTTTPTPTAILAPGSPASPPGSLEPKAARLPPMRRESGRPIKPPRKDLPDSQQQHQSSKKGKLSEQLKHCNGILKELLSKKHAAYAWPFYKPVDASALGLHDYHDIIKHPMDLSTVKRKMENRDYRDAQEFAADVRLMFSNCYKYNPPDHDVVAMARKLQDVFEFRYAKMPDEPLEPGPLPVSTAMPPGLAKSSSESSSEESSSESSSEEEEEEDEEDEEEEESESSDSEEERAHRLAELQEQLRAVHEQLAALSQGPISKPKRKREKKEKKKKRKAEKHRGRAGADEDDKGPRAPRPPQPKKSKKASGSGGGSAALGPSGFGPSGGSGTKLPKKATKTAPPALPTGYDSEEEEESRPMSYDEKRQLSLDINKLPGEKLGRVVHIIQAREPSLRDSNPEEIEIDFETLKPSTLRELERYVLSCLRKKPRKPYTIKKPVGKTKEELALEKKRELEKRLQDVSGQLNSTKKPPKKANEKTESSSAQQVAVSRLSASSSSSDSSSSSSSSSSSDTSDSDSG

[23] = target: T2, Bromodomain-containing protein 4; test: Inhibition of BRD4 bromodomain 2 (unknown origin)
[24] = Metabolic stability in human liver microsomes at 1 uM preincubated for 5 mins followed by NADPH addition and measured after 5 to 30 mins by LC/MS/MS analysis; format: ADME, Microsome; in short: as §1
[25] = target: Bromodomain-containing protein 2 (Homo sapiens) (UniProt P25440); test: Inhibition of BRD2 bromodomain 2 (unknown origin)
In short: (§6)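 Bromodomain binding panel (32 bromodomains) screened at 1 μM; primary binding read-out reported as percent of control, lower values meaning stronger binding.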

[26] = target: Histone acetyltransferase p300 (Homo sapiens) (UniProt Q09472); test: Inhibition of EP300 (unknown origin) at 1 uM; in short: as §6
[27] = target: T2, Bromodomain-containing protein 4; test: Inhibition of BRD4 bromodomain 1 (unknown origin)
In short: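 BRD4 BD1 (His6-tagged, E. coli BL21(DE3)-expressed, Ni-NTA purified) at 10 nM with 5 nM FITC-labelled (+)-JQ1 tracer; 50 mM HEPES pH 7.4, 150 mM NaCl, 0.5 mM CHAPS, DMSO 2‰ final; graded inhibitor; 4 h dark equilibration at room temperature; fluorescence anisotropy read (ex 485/em 530 nm). IC50 from two independent experiments in duplicate, mean ± SEM.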

[28] = target: CYP2D6 (Homo sapiens, UniProt P10635); test: Reversible inhibition of CYP2D6 in human liver microsomes at 10 uM using dextromethorphan as substrate preincubated for 5 mins followed by NADPH generating system addition and measured after 20 mins relative to control; format: ADME; settings: probe dextromethorphan; in short: as §3
Chain of CYP2D6 (P10635 whole entry): as the sequence (P10635 whole entry) above

SMILES | half-life at 1 µM [1] [min] | half-life at 1 µM [2] [min] | Tmax [3] [min] | microsomal CLint at 1 µM [4] [µL/min/mg] | TDI [5] | inhibition at 20 min, 10 µM [6] [%] | TDI [7] | TDI [8] | Cmax [9] [ng/mL] | AUC(0-t) [10] [ng·h/mL] | AUC(0-inf) [11] [ng·h/mL] | TDI [12] | microsomal CLint at 1 µM [13] [µL/min/mg] | inhibition at 20 min, 10 µM [14] [%] | inhibition at 20 min, 10 µM [16] [%] | half-life [17] [min] | IC50 [18] [nM] | TDI [19] | IC50 [20] [nM] | Stability [21] | further results
Cc1ccc(-n2nc(C(=O)N3CCN(C)CC3)nc2-c2ccc3c(c2)N(C2CC2)C(C)C(=O)N3C)cc1 (centres undefined) | 62 | 107 | 18 | 22 | 14 ×10⁻⁴ /min | 17 | Not Active | 19 ×10⁻⁴ /min | 1230 | 2740 | 2760 | 41 ×10⁻⁴ /min | 13 | 12 | 6 | 102 | 8 | 19 ×10⁻⁴ /min | 9.4 |  | inhibition at 20 min, 10 µM [15]: 2%
Cc1ccc(-n2c(C)nnc2-c2ccc3c(c2)N(C2CCCC2)[C@H](C)C(=O)N3C)cc1 |  |  |  |  | Not Active |  | Not Active | Not Active |  |  |  | Not Active |  |  | > 50 |  | 3.9 | Not Active | 5.2 | Stable | inhibition activity call (active/inactive) [22]: Active; inhibition [23]: Active; Stability [24]: Stable; inhibition [25]: Active; inhibition [26]: inactive; inhibition [27]: Active
Cc1ccc(-n2nc(C(=O)N3CCN(C)CC3)nc2-c2ccc3c(c2)N(C2CCCC2)[C@H](C)C(=O)N3C)cc1 | 23 | 41 | 18 | 61 | Not Active | 19 | 141 ×10⁻⁴ /min | 55 ×10⁻⁴ /min | 42900 | 58100 | 58100 | 51 ×10⁻⁴ /min | 34 | 31 | 30 | 36 | 26.1 | 74 ×10⁻⁴ /min | 5.4 |  | inhibition at 20 min, 10 µM [28]: 3%; inhibition activity call (active/inactive) [22]: Active; inhibition [23]: Active; inhibition [25]: Active; inhibition [26]: inactive; inhibition [27]: Active
Cc1ccc(-n2cnnc2-c2ccc3c(c2)N(C2CC2)C(C)C(=O)N3C)cc1 (centres undefined) |  |  | 18 |  | Not Active |  | Not Active | Not Active | 163 | 161 | 164 | Not Active |  |  |  | 90 | 6.7 | Not Active | 8.6 | Stable | Stability [24]: Stable
